Screening results: PubChem, several laboratories
Dynein transport: inhibitors of GR-EGFP nuclear translocation, primary screen, dynein cargo transport inhibitor project, imaging, high-content, 3617.4 mouse cells | actives 0.47% (n = 220,000) | z-score, hits read low | test concentration mostly 20 µM; stimulated with dexamethasone, 1 µM; active compounds read low;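 active = plate z-score of nuclear minus cytoplasmic receptor signal below a set negative limit, without overly bright fluorescence or cell loss, cut at about -3.5 in these data, passing the limit was not always enough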;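 also: z-score of nuclear minus cytoplasmic ring GR-EGFP intensity difference per well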
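Buffer or medium: tet-free, stripped-serum medium; Also added: dexamethasone, 1.0 µM final; Technique: high-content fluorescence imaging after fixation; Times: 48 h induction, 1 h compound, 30 min dex at 37 °C; Read-out: per-cell GR-EGFP intensity, nucleus versus surrounding cytoplasmic ring, well-averaged.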
pCIP destab: p/CIP-EGFP fusion destabilizers, primary screen, fluorescence, F442A cells | Q05BA5 | 16 h | decrease of EGFP signal, % at 10 µM | actives 0.01% (n = 290,000) | AID 1984, 2009;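 active = EGFP signal decrease of at least 30% at 10 µM or well 3 SD below plate mean, unless failing retest; inactive = the rest, including hits failing retest or dose response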
Target sequence (Q05BA5 1-1403): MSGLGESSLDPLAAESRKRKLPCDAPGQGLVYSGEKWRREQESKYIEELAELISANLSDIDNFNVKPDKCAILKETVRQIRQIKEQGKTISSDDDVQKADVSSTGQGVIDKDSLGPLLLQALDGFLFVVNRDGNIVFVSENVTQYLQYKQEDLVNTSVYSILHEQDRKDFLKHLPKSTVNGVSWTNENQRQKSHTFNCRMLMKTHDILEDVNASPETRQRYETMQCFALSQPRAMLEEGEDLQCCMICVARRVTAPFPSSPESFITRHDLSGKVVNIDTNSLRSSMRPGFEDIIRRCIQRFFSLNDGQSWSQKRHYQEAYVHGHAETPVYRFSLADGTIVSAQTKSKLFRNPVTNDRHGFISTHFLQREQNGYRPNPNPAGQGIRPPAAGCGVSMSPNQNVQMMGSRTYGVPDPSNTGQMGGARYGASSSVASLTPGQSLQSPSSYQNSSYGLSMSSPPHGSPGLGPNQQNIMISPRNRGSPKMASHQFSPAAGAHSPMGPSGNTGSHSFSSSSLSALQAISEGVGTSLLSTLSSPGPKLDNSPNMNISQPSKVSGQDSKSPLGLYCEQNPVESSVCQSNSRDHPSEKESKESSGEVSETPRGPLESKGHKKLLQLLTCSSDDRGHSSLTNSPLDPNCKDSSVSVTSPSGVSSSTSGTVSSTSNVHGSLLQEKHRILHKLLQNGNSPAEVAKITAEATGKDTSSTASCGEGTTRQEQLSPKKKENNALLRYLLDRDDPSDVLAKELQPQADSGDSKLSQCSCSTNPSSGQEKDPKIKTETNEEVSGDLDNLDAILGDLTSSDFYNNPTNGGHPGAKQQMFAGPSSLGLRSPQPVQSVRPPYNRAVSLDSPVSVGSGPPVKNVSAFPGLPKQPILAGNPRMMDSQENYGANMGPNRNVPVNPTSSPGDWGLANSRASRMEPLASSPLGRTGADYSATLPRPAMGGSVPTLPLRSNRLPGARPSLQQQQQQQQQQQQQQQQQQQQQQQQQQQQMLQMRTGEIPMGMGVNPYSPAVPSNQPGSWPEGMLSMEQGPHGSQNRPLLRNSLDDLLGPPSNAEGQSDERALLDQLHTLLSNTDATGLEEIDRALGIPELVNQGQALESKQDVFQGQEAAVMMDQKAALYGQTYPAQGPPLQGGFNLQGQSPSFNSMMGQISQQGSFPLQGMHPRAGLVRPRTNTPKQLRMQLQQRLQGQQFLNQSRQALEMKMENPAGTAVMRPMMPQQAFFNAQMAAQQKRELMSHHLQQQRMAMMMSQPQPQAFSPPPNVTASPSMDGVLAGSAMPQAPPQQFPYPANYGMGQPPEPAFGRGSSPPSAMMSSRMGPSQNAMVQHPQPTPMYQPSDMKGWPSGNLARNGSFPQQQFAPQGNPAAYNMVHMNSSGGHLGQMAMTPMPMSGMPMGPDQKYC
UPR CHOP act: activators of apoptotic CHOP UPR arm, primary screen, cell-based, CHO-CHOP luciferase reporter, luminescence, uHTS; UPR activation; percent of tunicamycin response over DMSO baseline; AID 449763, 2010; actives 0.34% (n = 330,000); activation, % at 10 µM;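 active = at 10 µM dose, activation of 40% or more, normalized to positive control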;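 also: 100% = tunicamycin at 10 µg/mL and 0% = DMSO alone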
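Material: CHO-CHOP cells, stable luciferase reporter of PERK-eIF2a-CHOP signalling; quantity: 500 reporter cells seeded per well; buffer or medium: F12 medium containing 10% fetal bovine serum; compound: one dose, 10 µM in 0.5% DMSO; incubation: 6 h compound treatment, 37 °C; measured by: Steady-Glo luciferase luminescence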
B2AR ag: beta2AR agonists driving receptor internalization, primary screen, cell-based, FAP fluorogen, flow cytometry. Beta-2 adrenergic receptor (Homo sapiens), P07550. Am2.2-beta2AR cells. response, % (test concentration not listed). actives 0.43% (n = 340,000). AID 504454, 2011;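 active = response above a set limit, near 3 SD of response in nonfluorescent compounds, cut at about 42% in these data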
XBP1 UPR activ: activators of adaptive XBP1 UPR arm, primary screen, cell-based, CHO-XBP1 luciferase reporter, luminescence, uHTS; IRE1-XBP1 UPR activation; percent of tunicamycin response, DMSO as zero; activation, % at 20 µM; actives 0.33% (n = 330,000);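 active = versus positive control, 20 µM dose yields 30% or more activation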;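 also: 100% = tunicamycin at 10 µg/mL and 0% = DMSO only wells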
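Assay system: CHO-XBP1 luciferase reporter cells; Schedule: 6 h treatment, 37 °C; Detection: glow luminescence from Steady-Glo reagent; Benchmarks: high control tunicamycin 10 µg/mL final, low control DMSO vehicle only.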
CHOP inh: inhibitors of CHOP promoter induction, primary screen, cell-based, unfolded protein response, luciferase reporter; CHO-K1 CHOP-promoter luciferase, tunicamycin-induced, 15-18 h; inhibition, % at 10 µM; actives 3.8% (n = 220,000);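 active = compounds that reduced the stress-induced luciferase reporter signal by more than about 70% of percent inhibition, limit read from the data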;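 also: 0% = tunicamycin plus vehicle and 100% = wells without tunicamycin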
Starred values were filed as active, the others as inactive; . = no result shown. Only a selection was taken, and hits are over-represented in it overall.

SMILES | Dynein transport | pCIP destab | UPR CHOP act | B2AR ag | XBP1 UPR activ | CHOP inh
O=c1c2ccccc2n(Cc2cccc(F)c2)c(=O)n1C1CCCC1 | 0.429 | -11.1 | -2.8 | 3.5 | -0.7 | 81.6*
CC(C(=O)Nc1ccccc1)N(C)CCOc1ccc(Br)cc1 (stereo unspecified) | -0.245 | 0.2 | -1.9 | 6.2 | 1.6 | 83.6*
OC(CNCc1ccccc1F)(c1ccc(F)cc1)c1ccc(F)cc1 | -0.591 | 1.9 | -1.7 | 20.7 | -4.7 | 75.0*
CCOC(=O)c1c(S(=O)(=O)NCC(=O)N2CCN(c3ccc(F)cc3)CC2)c(C)n(C)c1C | . | 3.6 | 0.2 | 8.0 | -1.1 | .
CCc1ccc(NC(=O)CN(c2ccc3c(c2)OCO3)S(=O)(=O)c2c(C)noc2C)cc1 | -0.733 | -12.0 | 0.0 | -0.7 | -1.4 | 61.0
COc1ccc(N(C(=O)c2ccco2)C(C(=O)NC2CCCC2)c2cccnc2)c(OC)c1 (stereo unspecified) | . | -4.7 | 1.4 | 3.2 | 2.6 | .
CN=c1scc(-c2ccc(F)cc2)n1/N=C/c1ccc(O)c(O)c1 | -1.52 | 10.6 | 31.4 | 3.7 | -4.2 | 71.9*
S=C(NNc1nc(Nc2ccccc2)nc(N2CCCCC2)n1)NC1CCCCC1 | 0.282 | 1.5 | 0.4 | -2.9 | -2.0 | 83.4*
Cc1ccc(C2=NOC(=O)/C2=C\c2ccccc2)cc1 | . | . | 0.1 | 3.1 | -1.0 | .
COc1ccc(NC(=O)c2ccco2)cc1NC(=O)c1cccc(F)c1 | . | -6.0 | -0.1 | -6.3 | -5.5 | .
N#Cc1ccsc1NC(=O)COC(=O)CCCSc1nc2ccccc2s1 | 2.88 | -23.1 | -1.1 | 8.9 | -1.7 | 72.8*
Cc1cc(OCCCC(=O)N2CCCCC2)cc(C)c1Cl | 0.225 | -1.8 | 2.3 | -8.1 | -0.6 | 82.5*
CCc1nnc(NC(=O)CCc2ccc(C)o2)s1 | 1.04 | 11.9 | 1.1 | 18.5 | -2.5 | 75.3*
CCc1ccccc1N(C)C(=O)CCc1nc(-c2ccc(C)cc2)no1 | -0.126 | 0.8 | 0.8 | -3.3 | -2.4 | 77.4*
Cc1ccccc1-c1n[nH]c(=S)n1/N=C/c1c(C)nn(-c2ccccc2)c1C | 0.00862 | -11.3 | -0.8 | -6.3 | 2.2 | 29.6
O=C(Nc1nc2n(n1)C(c1ccc(Cl)cc1)CC(c1ccc(Cl)cc1)N2)c1ccco1 (stereo unspecified) | 1.9 | -23.3 | 1.2 | . | -3.6 | 80.5*
CN(c1ccccc1)S(=O)(=O)c1cccc(NC(=O)C2=NN(c3ccccc3)C(=O)CC2)c1 | . | . | 1.5 | -1.8 | -3.4 | .
Cc1ccc(SCC(=O)Nc2cccc(-c3nnc(-c4ccco4)o3)c2)cc1 | 0.0848 | -0.3 | 2.0 | 1.7 | -4.6 | 70.7*
O=C(NNC(=O)C12CC3CC(CC(O)(C3)C1)C2)c1ccccc1O | . | -12.1 | 1.3 | -6.8 | -4.7 | .
COC(=O)c1nc2n(n1)C(c1cc(OC)ccc1OC)C(C(=O)OC1CCCCC1)=C(C)N2 (stereo unspecified) | 2.06 | -2.3 | 2.1 | -0.5 | -0.8 | 80.4*
Cc1cccc(CS(=O)(=O)c2ncc(Cl)c(C(=O)NCc3ccccc3)n2)c1 | . | -12.9 | 84.3* | -0.4 | -9.9 | .
COc1ccc(C2CC(c3cccs3)=Nc3ccccc3S2)cc1 (stereo unspecified) | -0.368 | -11.2 | -0.6 | 2.5 | 1.5 | -6.0
O=C(Nc1ccc(-c2nc3ccccc3[nH]2)cc1)c1ccco1 | -0.587 | 7.4 | 0.3 | -9.6 | -3.0 | -13.7
O=c1[nH]c(/C=C/c2ccc(Cl)cc2Cl)c([N+](=O)[O-])c(=O)[nH]1 | . | -10.8 | 0.8 | 3.7 | -3.8 | .
Cc1cc(C(=O)N/N=C/c2cc([N+](=O)[O-])ccc2O)c2ccccc2n1 | -0.299 | 2.0 | -0.6 | 2.0 | -0.8 | 71.4*
SMILES | Dynein transport | pCIP destab | UPR CHOP act | B2AR ag | XBP1 UPR activ | CHOP inh
CC(C)(C)c1ccc(-c2nnc(SCCC#N)n2C2CCCC2)cc1 | 0.796 | -5.5 | 2.9 | -2.5 | -0.5 | 71.5*
CCOC(=O)c1ccc(NC(=O)C(=O)NCc2ccc(/C=C(/C#N)C(=O)NCCOC)o2)cc1 | -0.117 | 2.9 | 1.5 | 9.6 | 0.1 | 71.8*
COc1ccc(-c2n[nH]c(=S)n2-c2cc(OC)ccc2OC)cc1 | 0.0527 | -12.4 | 0.1 | 3.1 | -0.6 | -1.2
CN(CCCC(=O)N1CCN(c2ncccn2)CC1)S(=O)(=O)c1ccc(F)cc1 | . | . | -1.9 | -2.9 | 0.4 | .
Clc1ccc(Nc2nc(C3CC3)cs2)cc1 | 0.111 | -6.3 | 3.3 | -0.3 | 1.6 | 98.4*
Cc1cccc(Nc2nc(OCC#N)nc(N(C)C)n2)c1 | . | -0.5 | 0.5 | 0.9 | 0.2 | .
Cc1cnn(C(=S)NCCc2ccccc2)c1 | -0.944 | 4.9 | 3.9 | -2.1 | -0.4 | 53.4
O=C(O/N=C1\CCCc2ccccc21)c1ccc(F)cc1 | -0.176 | -11.3 | 3.7 | 2.5 | 3.6 | 71.5*
Cc1ccc(NC(=O)CC(NC(=O)c2ccccc2Cl)c2ccccc2)nc1 (stereo unspecified) | . | . | -3.2 | -0.2 | -2.7 | .
Oc1ccc(N2CCN(C(c3cccs3)c3nnnn3CCc3ccccc3)CC2)cc1 (stereo unspecified) | 0.382 | -4.0 | 0.0 | 1.3 | 1.0 | 33.6
CCC(=O)NC1=C(Cl)C(=O)C(NC(=O)CC)=C(Cl)C1=O | -5.13 | 0.3 | 8.4 | 26.3 | -12.9 | 86.7*
COC(=O)Cc1ccc(NC(=S)Nc2ccccn2)cc1 | 0.223 | 2.9 | 3.1 | 0.1 | -4.5 | 73.2*
Cc1ccc(S(=O)(=O)Nc2c(C)cc(C)nc2Cl)cc1 | . | -0.4 | 0.5 | -8.4 | -4.5 | .
Cc1ccc2nc(/C(C#N)=C\c3ccc(N4CCCCC4)c([N+](=O)[O-])c3)[nH]c2c1 | -0.562 | -28.0 | 6.3 | 7.3 | -0.4 | 79.0*
CN1c2ccccc2C(C)(C)C12CC(c1cccc(S(=O)(=O)N3CCCC3)c1)=NO2 (stereo unspecified) | 1.68 | -2.8 | 2.0 | 2.2 | 0.0 | 21.2
NC(=O)CC(NC(=O)c1ccc(Br)cc1)c1ccc(NCc2ccc(F)c(F)c2)c([N+](=O)[O-])c1 (stereo unspecified) | -0.309 | -11.5 | -0.8 | 6.8 | -0.4 | 14.1
CC[C@H](C)[C@H]1O[C@]2(CC[C@@H]1C)C[C@@H]1C[C@@H](CC=C(C)[C@@H](O[C@H]3C[C@H](OC)[C@@H](O[C@H]4C[C@H](OC)[C@@H](O)[C@H](C)O4)[C@H](C)O3)[C@@H](C)C=CC=C3CO[C@@H]4[C@H](O)C(C)=C[C@@H](C(=O)O1)[C@]34O)O2 | . | . | 39.3 | 31.9 | 63.5* | .
CN1CCN(CCCNC(=O)c2ccc(/C=C3\Sc4ccccc4N(Cc4ccccc4F)C3=O)cc2)CC1 | -0.912 | -4.4 | . | 88.2* | . | -32.1
Cc1cc(C)n(-c2ccc(F)cc2CN2CCN(Cc3ccccc3)C(CCO)C2)n1 (stereo unspecified) | -0.718 | 12.0 | 1.8 | -1.4 | 0.1 | 4.8
O=C(CNc1ccccc1)N/N=C/c1cc([N+](=O)[O-])ccc1N1CCCC1 | -0.065 | -2.4 | -3.5 | 3.1 | -4.2 | 73.2*
Cc1ccc2[nH]c(C)c(/C=N/Nc3nc4ccccc4s3)c2c1 | 0.617 | 1.0 | -2.2 | 13.4 | -0.3 | 78.0*
Cc1ccc2nc(SCC(=O)N(CC(C)C)c3c(N)n(Cc4ccccc4)c(=O)[nH]c3=O)[nH]c2c1 | 0.508 | -17.7 | 0.3 | 7.0 | -2.1 | -13.9
CCOC(=O)C(=O)N1CCN(c2ccccc2OC)CC1 | -0.713 | -0.4 | 0.7 | 11.6 | -2.2 | 17.6
